APP 5'UTR act – activators of APP 5'UTR luciferase reporter, primary screen, SH-SY5Y cells; SH-SY5Y APP 5'UTR luciferase reporter, luminescence; zero percent = DMSO vehicle wells; activation, % at 2 µM; 1% of 190,000 active;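 active = activation above a set limit, based on mean plus 3 SD of controls, cut at about 140% in these data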
STAT1 blocker – STAT1 signaling inhibitors, primary screen, cell-based, HTS, luciferase reporter; NIH 3T3 STAT1-luciferase reporter, IFN-gamma, luminescence; inhibition, % at 5.5 µM; 0.35% of 200,000 active; AID 920, 2007;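 active = inhibition above a set limit, the mean inhibition across all tested compounds plus 3 SD, cut at about 34% in these data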
NF-kB expr up – activators of NF-kB expression in neurons, primary screen, cell-based, HTS; human neuronal cells, NF-kB reporter expression; hits give high values; fold change at 12.5 µM; 1.6% of 190,000 active; AID 1239, 2008; in the data active = fold change above about 3.3
STAT1 act – STAT1 signaling activators, primary screen, cell-based, HTS, luciferase reporter; NIH 3T3 STAT1-luciferase reporter, IFN-gamma, luminescence; 100% = IFN-gamma alone, no compound; activation (% of control), % at 5.5 µM; 2.6% of 200,000 active; AID 932, 2007;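 active = activation above the screen-wide mean activation plus 3 SD, cut at about 130% in these data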
STAT3 inh-1 – IL-6 driven STAT3 reporter inhibitors, primary screen, U3A cells, luciferase, luminescence, MLSCN library; 0.89% of 190,000 active; inhibition, % at 5.5 µM; IL-6 STAT3-luciferase reporter; host cell line lacks STAT1; AID 862, 2007;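 active = inhibition above the mean inhibition across all screened compounds plus 3 SD, cut at about 44% in these data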
STAT3 activator – IL-6 driven STAT3 reporter potentiators, primary screen, U3A cells, luciferase, luminescence, MLSCN library; activation (% of control), % at 5.6 µM; IL-6 STAT3-luciferase reporter; 100% = signal with IL-6 EC80 alone; 0.91% of 190,000 active;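 active = activation above the screen-wide mean of compound activation plus 3 SD, cut at about 130% in these data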
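Assay system – human STAT1-deficient U3A cells with stable STAT3-luciferase reporter · Also added – IL-6 (33 ng/mL) · Schedule – compound 1 h, then IL-6 6 h at 37 °C · Technique – reporter luminescence signal · Evaluation – % activation versus median of IL-6-stimulated wells · Benchmarks – IL-6-only wells as 100% reference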
STAT3 inh-2 – STAT3 reporter inhibitors, retest of hits, confirmation, U3A cells, luciferase, luminescence; inhibition, % at 5.7 µM; IL-6 STAT3 luciferase reporter; cell line lacks STAT1; shares compounds with STAT3 inh-1; AID 1265, 2008; 45% of 1,200 active;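 active = inhibition above the hit cutoff computed for the primary STAT3 screen, cut at about 44% in these data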
NFkB inh STAT3ct – NF-kB reporter inhibitors in human cells, confirmation, counter-screen for STAT3 inhibitor project, cell-based, HEK293T, luciferase, TNF-alpha stimulus; shares compounds with STAT3 inh-1; TNF-alpha induced; inhibition, % at 5.7 µM; 36% of 1,200 active;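 active = inhibition above the mean of solvent-only control wells plus 3 SD, cutoff set per campaign, cut at about 13% in these data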
STAT1 inh 2 – STAT1 reporter inhibitors, IFN-gamma induced, confirmation, counter-screen for STAT3 inhibitor project, cell-based, NIH 3T3, luciferase luminescence; shares compounds with STAT3 inh-1; NIH 3T3 STAT1-luciferase reporter; inhibition, % at 5.7 µM; 27% of 1,200 active; AID 1317, 2008;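 active = inhibition above the mean plus 3 SD of solvent-only control wells, limit set per screening run, cut at about 16% in these data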
A number is an active result. Sampled rows, rich in hits. Any-hit rate of the full collection: about 4.9%.

How did C=C(C)CSc1nc2ccccc2[nH]1 do in these assays?
APP 5'UTR act: inactive; STAT1 blocker: inactive; NF-kB expr up: inactive; STAT1 act: inactive; STAT3 inh-1: inactive; STAT3 activator: inactive

How did O=C(O)CCCn1cc(NC(=O)c2c(F)cccc2F)cn1 do in these assays?
APP 5'UTR act: inactive; STAT1 blocker: inactive; NF-kB expr up: inactive; STAT1 act: inactive; STAT3 inh-1: inactive; STAT3 activator: inactive

How did Clc1ccccc1Nc1nnc(-c2ccncc2)s1 do in these assays?
APP 5'UTR act: 160; STAT1 blocker: inactive; NF-kB expr up: 4.2; STAT1 act: 131; STAT3 inh-1: 60; STAT3 activator: inactive; STAT3 inh-2: inactive; NFkB inh STAT3ct: 20; STAT1 inh 2: inactive

Results for Cc1cc(C(=O)CSc2nnc(N)s2)c(C)n1Cc1cccs1 ?
APP 5'UTR act: 136; STAT1 blocker: inactive; NF-kB expr up: inactive; STAT1 act: inactive; STAT3 inh-1: 51; STAT3 activator: inactive; STAT3 inh-2: inactive; NFkB inh STAT3ct: inactive; STAT1 inh 2: inactive

Results for CN(C)S(=O)(=O)c1ccc(C(=O)Nc2nc(-c3cc4ccccc4o3)cs2)cc1 ?
APP 5'UTR act: inactive; STAT1 blocker: inactive; NF-kB expr up: inactive; STAT1 act: inactive; STAT3 inh-1: 53; STAT3 activator: inactive; STAT3 inh-2: 76; NFkB inh STAT3ct: 20; STAT1 inh 2: 16

How did Cc1ccccc1OCC(=O)Nc1ccccc1N1CCC(C)CC1 do in these assays?
APP 5'UTR act: inactive; STAT1 blocker: inactive; NF-kB expr up: inactive; STAT1 act: inactive; STAT3 inh-1: inactive; STAT3 activator: inactive

Results for CCOC(=O)c1c(N)sc(C(=O)Nc2ccc3c(c2)OCO3)c1C ?
APP 5'UTR act: inactive; STAT1 blocker: inactive; NF-kB expr up: 5.5; STAT1 act: inactive; STAT3 inh-1: 85; STAT3 activator: inactive; STAT3 inh-2: inactive; NFkB inh STAT3ct: 17; STAT1 inh 2: inactive

How did Clc1c(CSc2nc3ccccc3o2)nc2ccccn12 do in these assays?
APP 5'UTR act: 172; STAT1 blocker: inactive; NF-kB expr up: 5.5; STAT1 act: 137; STAT3 inh-1: 45; STAT3 activator: inactive; STAT3 inh-2: inactive; NFkB inh STAT3ct: inactive; STAT1 inh 2: inactive

Results for Cc1ccc(C)c(NC(=O)c2nc(Cl)ccc2Cl)c1 ?
APP 5'UTR act: inactive; STAT1 blocker: inactive; NF-kB expr up: inactive; STAT1 act: inactive; STAT3 inh-1: inactive; STAT3 activator: inactive

How did CCOc1ccc(/C=N/Nc2ccccn2)cc1 do in these assays?
APP 5'UTR act: 182; STAT1 blocker: inactive; NF-kB expr up: 8.2; STAT1 act: inactive; STAT3 inh-1: 50; STAT3 activator: inactive; STAT3 inh-2: inactive; NFkB inh STAT3ct: inactive; STAT1 inh 2: inactive

How did CCCc1ccc(Oc2cc(N3CCOCC3)nc(-c3ccccc3)n2)cc1 do in these assays?
APP 5'UTR act: inactive; STAT1 blocker: inactive; STAT1 act: inactive; STAT3 inh-1: inactive; STAT3 activator: inactive

How did CCSc1ccc(-c2ccc(C)cc2)nn1 do in these assays?
APP 5'UTR act: 187; STAT1 blocker: inactive; NF-kB expr up: 6.6; STAT1 act: inactive; STAT3 inh-1: 47; STAT3 activator: inactive; STAT3 inh-2: inactive; NFkB inh STAT3ct: inactive; STAT1 inh 2: inactive

How did COCCCNC(=O)c1ccc(CN2CCc3ccccc3C2)cc1 do in these assays?
APP 5'UTR act: inactive; STAT1 blocker: inactive; NF-kB expr up: inactive; STAT1 act: inactive; STAT3 inh-1: inactive; STAT3 activator: inactive

What do the screens show for `COc1ccc(-n2c(-c3ccc(Cl)cc3)c[n+]3c2CCc2ccccc2-3)cc1`?
APP 5'UTR act: inactive; STAT1 blocker: inactive; NF-kB expr up: inactive; STAT1 act: inactive; STAT3 inh-1: 63; STAT3 activator: inactive; STAT3 inh-2: 50; NFkB inh STAT3ct: inactive; STAT1 inh 2: 20

What do the screens show for `CC(C)OC(=O)c1sc2nc(-c3ccccc3)ccc2c1N`?
APP 5'UTR act: 168; STAT1 blocker: inactive; NF-kB expr up: inactive; STAT1 act: inactive; STAT3 inh-1: 61; STAT3 activator: inactive; STAT3 inh-2: inactive; NFkB inh STAT3ct: inactive; STAT1 inh 2: inactive

Results for CCc1ccc(CN2CCN(C(=O)c3cccc(OC)c3OC)CC2)cc1 ?
APP 5'UTR act: inactive; STAT1 blocker: inactive; NF-kB expr up: inactive; STAT1 act: inactive; STAT3 inh-1: 60; STAT3 activator: inactive; STAT3 inh-2: inactive; NFkB inh STAT3ct: inactive; STAT1 inh 2: inactive

Results for C/C(CC(=O)NC1CCCC1)=N\NC(=O)Cc1csc(N)n1 ?
APP 5'UTR act: inactive; STAT1 blocker: inactive; NF-kB expr up: inactive; STAT1 act: inactive; STAT3 inh-1: inactive; STAT3 activator: inactive

Results for O=C(COC(=O)c1cccs1)c1ccc2c(c1)OCCO2 ?
APP 5'UTR act: inactive; STAT1 blocker: inactive; NF-kB expr up: inactive; STAT1 act: inactive; STAT3 inh-1: 54; STAT3 activator: inactive; STAT3 inh-2: inactive; NFkB inh STAT3ct: inactive; STAT1 inh 2: inactive

How did O=C(Oc1cccc(Nc2ncnc3ccccc23)c1)c1ccccc1Cl do in these assays?
APP 5'UTR act: inactive; STAT1 blocker: inactive; NF-kB expr up: inactive; STAT1 act: inactive; STAT3 inh-1: 53.7; STAT3 activator: inactive; STAT3 inh-2: 48.2; NFkB inh STAT3ct: inactive; STAT1 inh 2: inactive

What do the screens show for `O=C(Nc1ccc(SC(F)(F)F)cc1)c1ccccn1`?
APP 5'UTR act: 150; STAT1 blocker: inactive; NF-kB expr up: inactive; STAT1 act: inactive; STAT3 inh-1: 62; STAT3 activator: inactive; STAT3 inh-2: inactive; NFkB inh STAT3ct: inactive; STAT1 inh 2: inactive

Results for O=C1CC(c2ccc3c(c2)OCO3)Sc2nc3ccccc3n21 (stereo not drawn) ?
APP 5'UTR act: inactive; STAT1 blocker: inactive; NF-kB expr up: inactive; STAT1 act: inactive; STAT3 inh-1: 52; STAT3 activator: inactive; STAT3 inh-2: inactive; NFkB inh STAT3ct: inactive; STAT1 inh 2: inactive

Screens: PubChem, several laboratories
